ChEMBL document CHEMBL1145959, “Design and synthesis of 8-hydroxy-[1,6]naphthyridines as novel inhibitors of HIV-1 integrase in vitro and in infected cells” (J Med Chem, 2003)

How the values were obtained:
[1] = system: MT4; assay: Cell culture inhibitory concentration which inhibits 95% spread of HIV infection in cell culture, using HIV-1 IIIB variant and MT-4 T-lymphoid cells; format: functional; settings: Homo sapiens, read-out: CIC95
[2] = molecular target: Human immunodeficiency virus type 1 integrase (Human immunodeficiency virus 1, UniProt Q7ZJM1); assay: Compound was tested for its ability to inhibit the strand transfer of the integration process catalyzed by HIV integrase
Chain of Human immunodeficiency virus type 1 integrase (Q7ZJM1 whole entry): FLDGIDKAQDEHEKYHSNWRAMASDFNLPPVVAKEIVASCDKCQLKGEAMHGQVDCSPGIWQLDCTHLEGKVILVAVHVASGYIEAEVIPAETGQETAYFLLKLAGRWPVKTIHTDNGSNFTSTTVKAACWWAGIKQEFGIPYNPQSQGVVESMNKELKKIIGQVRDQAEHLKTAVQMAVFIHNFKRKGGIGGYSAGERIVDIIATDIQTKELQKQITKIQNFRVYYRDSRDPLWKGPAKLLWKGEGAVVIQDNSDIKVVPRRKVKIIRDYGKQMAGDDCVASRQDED

[3] = system: MT4; assay: Cytotoxicity of compound was determined on MT-4 cells; format: functional, Homo sapiens
Method in brief: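 MT-4 cultures incubated 4 days with inhibitor. Toxicity scored by visual inspection for cytopathic effects: gross morphological changes, altered growth pattern, and metabolic change seen as lack of change in the medium pH indicator. Cell numbers also checked; cells typically double at least 4 times over the 4 days.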

[4] = Peak plasma level of compound (10 mg/kg) administered orally to rats after 60 min was determined; format: ADME, organism-based; design: dose 10 mg/kg, route oral; settings: rat, po
Method in brief: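 Rats dosed orally at 10 mg/kg as a 3.0 mg/mL aqueous solution with 1% methylcellulose and 1% DMSO. Plasma concentration followed over time, with Cmax taken as the peak plasma level.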

| SMILES | IC95 [1] | IC50 [2] | Cytotoxicity [3] | Cmax [4] |
| --- | --- | --- | --- | --- |
| O=C(c1cc(Cc2ccccc2)ccn1)c1ccc2cccnc2c1O | 2500 nM | 50 nM | 2.5 µM | – |
| O=C(O)C(=O)CC(=O)c1cccc(Cc2ccccc2)c1 | 1110 nM | 10 nM | >50 µM | – |
| O=C(c1cc(Cc2ccccc2)cc(CN2CCCS2(=O)=O)c1)c1ncc2cccnc2c1O | 390 nM | 10 nM | >12.5 µM | 1170 nM |
| O=c1c2cc(Cc3ccccc3)ccc2oc2ccc(O)c(O)c12 | 6000 nM | 600 nM | 3 µM | – |
| O=C(c1cccc(Cc2ccccc2)c1)c1ccc2cccnc2c1O | 5000 nM | – | 1.25 µM | – |
| O=C(c1cccc(Cc2ccccc2)c1)c1ncc2cccnc2c1O | 6200 nM | 40 nM | 12.5 µM | – |
| O=C(c1cccc(Cc2ccccc2)c1)c1oc2cccnc2c1O | > 50000 nM | 1000 nM | 12.5 µM | – |
